ChEMBL document CHEMBL1240471, “Synthesis and anticancer activity of chromone-based analogs of lavendustin A” (Eur J Med Chem, 2010)
≈ marks a conversion by molar mass, not a printed value.

Assays:
Format in all cases: functional, cell-based
A549 = assay: Growth inhibition of human A549 cells after 72 hrs by SRB assay; details: A549, 72 h
How it was run: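 A-549 cells were seeded at 2 × 10³ cells/well. Various sample concentrations were tested in triplicate over 72 h at 37 °C under 5% CO₂. Absorbance was read at 520 nm. GI₅₀ was assigned as the concentration giving 50% growth inhibition.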

A-431 = assay: Growth inhibition of human A431 cells after 72 hrs by SRB assay; details: A-431, 72 h
How it was run: (§1)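 Cells were seeded at 5 × 10³ cells/well in 96-well plates. Various sample concentrations were added in triplicate, and plates were incubated for 72 h at 37 °C in 5% CO₂. Optical density was read at 520 nm. GI₅₀ was taken as the concentration inhibiting cell growth by 50%.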

KB = assay: Growth inhibition of human KB cells after 72 hrs by SRB assay; how it was run: as §1
SK-MEL-2 = assay: Growth inhibition of human SK-MEL-2 cells after 72 hrs by SRB assay; details: SK-MEL-2, 72 h; how it was run: as §1
SK-OV-3 = assay: Growth inhibition of human SKOV3 cells after 72 hrs by SRB assay; details: SK-OV-3, 72 h
HCT-15 = assay: Growth inhibition of human HCT15 cells after 72 hrs by SRB assay; details: HCT-15, 72 h; how it was run: as §1

IC50 (A549) | IC50 (A-431) | IC50 (KB) | IC50 (SK-MEL-2) | IC50 (SK-OV-3) | IC50 (HCT-15) | Structure (SMILES)
26.1 µg/mL (≈ 56.8 µM) | > 100 µg/mL | 24.3 µg/mL (≈ 53 µM) | 21.9 µg/mL (≈ 47.6 µM) | 41.7 µg/mL (≈ 90.7 µM) | 31.5 µg/mL (≈ 68.5 µM) | COc1ccc(CCN(Cc2ccccc2)Cc2c(O)ccc3c(=O)cc(C)oc23)cc1OC
32.7 µg/mL (≈ 96.8 µM) | > 100 µg/mL | 32.6 µg/mL (≈ 96.6 µM) | 57.5 µg/mL (≈ 171 µM) | > 100 µg/mL | 43.2 µg/mL (≈ 128 µM) | CCN(CCc1ccccc1)Cc1c(O)ccc2c(=O)cc(C)oc12
38.7 µg/mL (≈ 110 µM) | 41.9 µg/mL (≈ 119 µM) | 47.4 µg/mL (≈ 134 µM) | 60.3 µg/mL (≈ 171 µM) | 57.5 µg/mL (≈ 163 µM) | 22.4 µg/mL (≈ 63.5 µM) | CCN(Cc1ccc(OC)cc1)Cc1c(O)ccc2c(=O)cc(C)oc12
9.92 µg/mL (≈ 22.3 µM) | 61 µg/mL (≈ 137 µM) | 10.8 µg/mL (≈ 24.4 µM) | 74.1 µg/mL (≈ 167 µM) | > 100 µg/mL | 7.68 µg/mL (≈ 17.3 µM) | Cc1cc(=O)c2ccc(O)c(CN(CCc3ccccc3)Cc3ccc([N+](=O)[O-])cc3)c2o1
17.9 µg/mL (≈ 34.6 µM) |  | 35 µg/mL (≈ 67.6 µM) | > 100 µg/mL |  | 49.4 µg/mL (≈ 95.4 µM) | COc1ccc(CN(CCc2ccccc2)Cc2c(O)ccc3c(=O)cc(/C=C/c4ccccc4)oc23)cc1
11.9 µg/mL (≈ 30.9 µM) | 19.5 µg/mL (≈ 50.6 µM) | 15.1 µg/mL (≈ 39.2 µM) | 17.8 µg/mL (≈ 46.1 µM) | 19 µg/mL (≈ 49.2 µM) | 11.3 µg/mL (≈ 29.4 µM) | Cc1cc(=O)c2ccc(O)c(CN(Cc3ccccc3)Cc3ccccc3)c2o1
16.6 µg/mL (≈ 38.7 µM) | 25.2 µg/mL (≈ 58.7 µM) | 16.1 µg/mL (≈ 37.4 µM) | 19.9 µg/mL (≈ 46.4 µM) | 65 µg/mL (≈ 151 µM) | 15.8 µg/mL (≈ 36.8 µM) | COc1ccc(CCN(Cc2ccccc2)Cc2c(O)ccc3c(=O)cc(C)oc23)cc1
14.1 µg/mL (≈ 34 µM) | 44.7 µg/mL (≈ 108 µM) | 42.7 µg/mL (≈ 103 µM) | 78.6 µg/mL (≈ 189 µM) | 24.5 µg/mL (≈ 59.1 µM) | 10.7 µg/mL (≈ 25.8 µM) | COc1ccc(CN(Cc2ccccc2)Cc2c(O)ccc3c(=O)cc(C)oc23)cc1
24.5 µg/mL (≈ 53.1 µM) | > 100 µg/mL | 24.4 µg/mL (≈ 53 µM) | > 100 µg/mL | > 100 µg/mL | 28.6 µg/mL (≈ 62.1 µM) | COc1ccc(CN(Cc2ccc([N+](=O)[O-])cc2)Cc2c(O)ccc3c(=O)cc(C)oc23)cc1
6.01 µg/mL (≈ 12.9 µM) | 16.4 µg/mL (≈ 35.2 µM) | 17.6 µg/mL (≈ 37.8 µM) | > 100 µg/mL | > 100 µg/mL | 6.89 µg/mL (≈ 14.8 µM) | COc1ccc(CN(Cc2ccc3ccccc3c2)Cc2c(O)ccc3c(=O)cc(C)oc23)cc1
12.3 µg/mL (≈ 30.9 µM) | 18.5 µg/mL (≈ 46.3 µM) | 14.5 µg/mL (≈ 36.3 µM) | 17.4 µg/mL (≈ 43.5 µM) | 21.6 µg/mL (≈ 54 µM) | 11.7 µg/mL (≈ 29.3 µM) | Cc1cc(=O)c2ccc(O)c(CN(CCc3ccccc3)Cc3ccccc3)c2o1
62.5 µg/mL (≈ 140 µM) | 38.9 µg/mL (≈ 87.3 µM) | 17.8 µg/mL (≈ 39.9 µM) | 31.6 µg/mL (≈ 71 µM) | > 100 µg/mL | 53.7 µg/mL (≈ 121 µM) | COc1ccc(CN(Cc2ccc(OC)cc2)Cc2c(O)ccc3c(=O)cc(C)oc23)cc1
